From PMC8317634 (Journal of the Endocrine Society, 2021)

Legend:
[1] = test system: individuals with obesity and hypertension; assay: 8 weeks treatment, fasting plasma before and after; type: in vivo, human; conditions: amlodipine 10 mg once a day, n = 7, control group
Outline: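 Multicentre, randomized, double-blinded study in adults with hypertension and obesity. Participants received amlodipine 10 mg once daily (n = 7) or sacubitril/valsartan 194 mg/206 mg once daily (n = 7) for 8 weeks. Plasma was sampled after an overnight fast before and after treatment. Glucagon was measured by validated 2-site enzyme immunoassay and L-amino acids by a commercial kit.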

[2] = used to correct the oral dose; species and source not given; cited from earlier work
female C57BL/6JRj mice [3] = assay: Oral amino acid challenge in female mice treated with sacubitril, GRA or Ex9-39; type: in vivo; conditions: AAs 34 mg oral
Outline: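 Female C57BL/6JRj mice (n = 7-10) were fasted 3 h. They were pretreated with GRA vehicle or GRA (100 mg/kg oral) at –180 min, or Ex9-39 (100 µg i.p.) at –15 min. Sacubitril (oral gavage) or PBS/0.7% DMSO was given at –30 min. An amino-acid mixture (34 mg, oral gavage) followed at 0 min. Blood glucose was measured from tail bleeds by handheld glucometer at 0, 10, 15, 30, 60 and 180 min.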

female C57BL/6JRj mice [4] = assay: Female mice given water instead of amino acids; type: in vivo; conditions: sacubitril coadministered with vehicle, GRA or Ex9-39 vs these alone; n = 3
Outline: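 Female C57BL/6JRj mice were fasted 3 h with free water. They received GRA (100 mg/kg, oral gavage suspension) or its vehicle at –180 min, or Ex9-39 (100 µg i.p.) at –15 min. Sacubitril (0.7 nmol/g BW, oral gavage; DMSO diluted in PBS) or PBS/0.7% DMSO was given at –30 min, then water at 0 min. Retrobulbar blood was taken at 0–180 min for plasma glucagon by 2-site enzyme immunoassay.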

[5] = test system: GLP-1R^–/– mice and GLP-1R^+/+ mice; type: in vivo; conditions: sacubitril at -30 min, AAs 34 mg oral
NEP activity = molecular target: T1, NEP activity (Mus musculus, UniProt Q61391); assay: Inhibition of NEP activity in mice by oral sacubitril; type: in vivo; conditions: sacubitril 0.7 nmol/g BW, oral gavage; data not shown
T1 sequence (Q61391 1-750): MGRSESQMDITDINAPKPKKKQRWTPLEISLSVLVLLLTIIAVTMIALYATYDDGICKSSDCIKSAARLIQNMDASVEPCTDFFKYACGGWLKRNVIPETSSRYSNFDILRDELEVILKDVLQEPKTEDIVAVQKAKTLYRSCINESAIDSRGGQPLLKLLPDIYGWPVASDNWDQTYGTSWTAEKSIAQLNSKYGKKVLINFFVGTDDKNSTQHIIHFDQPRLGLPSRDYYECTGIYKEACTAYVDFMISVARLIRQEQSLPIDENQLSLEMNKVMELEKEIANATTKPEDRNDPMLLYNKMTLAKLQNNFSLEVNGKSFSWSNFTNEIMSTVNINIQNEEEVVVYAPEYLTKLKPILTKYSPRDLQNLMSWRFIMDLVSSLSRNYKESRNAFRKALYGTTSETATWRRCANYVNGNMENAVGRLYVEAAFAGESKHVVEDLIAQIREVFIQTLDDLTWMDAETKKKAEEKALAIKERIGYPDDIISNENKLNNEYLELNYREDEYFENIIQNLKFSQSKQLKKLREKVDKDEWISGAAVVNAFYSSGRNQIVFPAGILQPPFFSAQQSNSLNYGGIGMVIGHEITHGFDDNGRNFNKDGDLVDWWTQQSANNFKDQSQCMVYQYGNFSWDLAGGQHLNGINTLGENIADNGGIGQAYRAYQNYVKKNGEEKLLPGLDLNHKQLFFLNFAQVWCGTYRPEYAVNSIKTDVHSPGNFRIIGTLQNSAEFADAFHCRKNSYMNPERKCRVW

male C57BL/6JRj mice = assay: Oral amino acid challenge in male mice treated with sacubitril; type: in vivo; conditions: AA challenge, n = 6
Outline: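 Male C57BL/6JRj mice (~22 g) were acclimatized for at least 1 week. At –30 min they received sacubitril (0.7 nmol/g BW; DMSO stock diluted in PBS) or vehicle (PBS, 0.7% DMSO) by oral gavage. Amino acids (34 mg, Vamin solution) were gavaged at 0 min. Tail blood was sampled at 0, 10, 15, 30, 60 and 180 min for glucometer glucose and EDTA plasma. Plasma glucagon was measured by two-site enzyme immunoassay; L-amino acids and urea by kits.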

recombinant NEP = assay: ANP degradation by recombinant NEP; type: biochemical; conditions: MALDI-TOF
healthy young men = assay: Single dose of sacubitril/valsartan; type: in vivo, human; conditions: valsartan alone 206 mg; n = 3
Outline: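 Healthy men meeting the crossover-trial inclusion criteria (n = 3) received valsartan 206 mg 30 min before a solid mixed meal (42 g carbohydrate, 25 g fat, 26 g protein), or the meal alone, on separate occasions. Blood was drawn at –60, –15, 0, 30, 45, 90 and 180 min. Plasma glucagon was measured by validated 2-site enzyme immunoassay, and the postprandial response was expressed as incremental AUC.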

In the case of `CCOC(=O)C1=C(COCCN)NC(C)=C(C(=O)OC)C1c1ccccc1Cl` (centres unmarked) [amlodipine], the “plasma concentrations of glucose, glucagon, or AAs, after vs before” value [1] is reported as “no significant changes”.

In the case of `CCOC(=O)[C@H](C)C[C@@H](Cc1ccc(-c2ccccc2)cc1)NC(=O)CCC(=O)O` [sacubitril], the bioavailability [2] is given as 60%, the “plasma concentrations of glucagon, coadministration with Ex9-39 vs Ex9-39 alone” value (female C57BL/6JRj mice [3]; sacubitril 0.7 nmol/g BW + Ex9-39 100 µg) is given as “increased plasma concentrations of glucagon more” and the “plasma concentrations of amino acids vs vehicle” value (female C57BL/6JRj mice [3]; sacubitril 0.7 nmol/g BW oral) is given as “no effect on plasma concentrations of amino acids”. For the same compound, the “blood glucose concentrations in response to an AA challenge” value (female C57BL/6JRj mice [3]; sacubitril 0.7 nmol/g BW oral, vs vehicle) was “no significant increase”, the “plasma concentrations of glucagon, water instead of AAs” value (female C57BL/6JRj mice [4]) was “increased numerically” and the “plasma AA iAUC in GLP-1^–/– mice” value ([5]; mean ± SD, vehicle 255 ± 118, P = .05) was 376 ± 67. For the same compound, the “augmenting effect on AA-stimulated glucagon levels in GLP-1R^+/+ mice” value ([5]; time point 15 minutes, P = .02) was “apparent only in littermate controls”, the “glucagon response to AAs in GLP-1R^–/– mice” value ([5]; vs vehicle) was “did not, however, increase the glucagon response to AAs” and the “blood glucose concentrations in response to an AA challenge in GLP-1R^–/– mice” value ([5]; vs vehicle, P = .03) was “increased blood glucose concentrations”. For the same compound, the “inhibition of NEP activity in mice” value (NEP activity) was ~ 60%, the “blood glucose or plasma concentrations of AAs, male mice” value (male C57BL/6JRj mice) was “without altering blood glucose or plasma concentrations of AAs” and the “plasma concentrations of glucagon, male mice” value (male C57BL/6JRj mice) was “increased plasma concentrations of glucagon”. For the same compound, the “plasma concentrations of urea, male mice” value (male C57BL/6JRj mice) was “did not increase plasma concentrations of urea”.

With `C[C@H](C[C@@H](Cc1ccc(-c2ccccc2)cc1)NC(=O)CCC(=O)O)C(=O)O` [sacubitrilat] the “effect on NEP-induced ANP cleavage” value (recombinant NEP; sacubitrilat added) was “prevented by the addition of sacubitrilat”.

With `CCCCC(=O)N(Cc1ccc(-c2ccccc2-c2nnn[nH]2)cc1)[C@H](C(=O)O)C(C)C` [valsartan] the “effect on postprandial plasma concentrations of glucagon vs control” value (healthy young men) was “no effect”.

In the case of atrial natriuretic peptide [ANP], the “degradation of ANP by NEP” value (recombinant NEP; positive control, recombinant NEP, Supplementary Fig. 2A and 2B) is reported as “NEP cleavage resulted in the formation of a known substrate (m/z 2585)”.
